L major viab: Leishmania major promastigote growth inhibition, primary screen; Leishmania major promastigotes, resazurin fluorescence viability; inhibition, % at 10 µM; AID 1063, 2008; 9% of 200,000 active; in the data active = inhibition above about 50%;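 also: promastigotes grown with compound for 44 hours at 28 °C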
WT yeast gro inh: growth inhibition of WT strain, primary screen, mitochondrial fusion inhibitor project, WT and mutant strains, chemical genetic; mitochondrial fusion phenotypic screen; inhibition, % at 10 µM; 2.1% of 190,000 active; AID 1362, 2008; in the data active = inhibition above about 58%; tested in S. cerevisiae
PMI act satM6P: human PMI activators, high substrate, primary screen, biochemical, fluorescence intensity, near-saturating mannose 6-phosphate; Mannose-6-phosphate isomerase (Homo sapiens), P34949; coupled PMI enzyme assay, resazurin fluorescence, 20 min; stronger effect = higher value; 1 = untreated enzyme, 0 = substrate-free blank; activation factor at 20 µM; 0.34% of 190,000 active; AID 1216, 2008;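 active = activation factor of 2 or more at 20 µM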
Target sequence (P34949 whole entry, looked up): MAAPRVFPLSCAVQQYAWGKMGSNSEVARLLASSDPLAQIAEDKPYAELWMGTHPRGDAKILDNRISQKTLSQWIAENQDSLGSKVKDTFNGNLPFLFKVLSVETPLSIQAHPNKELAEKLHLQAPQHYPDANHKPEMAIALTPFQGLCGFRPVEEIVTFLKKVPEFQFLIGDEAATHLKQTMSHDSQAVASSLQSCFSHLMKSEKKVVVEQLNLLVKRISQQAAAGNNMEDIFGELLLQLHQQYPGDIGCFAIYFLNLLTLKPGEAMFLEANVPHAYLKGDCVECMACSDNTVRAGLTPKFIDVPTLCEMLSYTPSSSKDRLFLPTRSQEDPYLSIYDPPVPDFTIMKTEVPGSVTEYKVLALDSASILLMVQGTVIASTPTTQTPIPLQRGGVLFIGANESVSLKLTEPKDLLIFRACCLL
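Test system: human PMI in coupled enzyme assay; Input: PMI at 15 ng/mL final; Medium: HEPES buffer, pH 7.4; Schedule: 20 min incubation at room temperature; Technique: resorufin fluorescence at Ex 544/Em 590 nm; Compound: 20 µM single dose; Probe or stimulus: Near-saturating mannose-6-phosphate, 1.0 mM.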
Diaph act CS: compounds boosting diaphorase resazurin reduction – biochemical, uHTS, resorufin fluorescence, counter-screen for diaphorase-coupled primary assays, primary screen; activation factor at 20 µM; 0.005% of 190,000 active; Diaphorase/resazurin coupled assay, 16 min; stronger effect = higher value; 1 = vehicle wells, 0 = NADH-free wells;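 active = diaphorase activity raised at least twofold by the compound at 20 µM; inactive = activation factor below 2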
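Test system: Clostridium kluyveri diaphorase, purified enzyme. Buffer or medium: 50 mM HEPES pH 7.4 buffer plus MgCl2 and Tween 20. Also added: 0.114 mM NADH and 0.1 mM resazurin, final amounts. Dosing: compound 20 µM once, DMSO 1%. Schedule: 16 min enzyme reaction, ambient temperature. Detection: fluorescence of resorufin, 544 nm excitation, 590 nm emission.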
PMI activator: activators of human PMI, primary screen, biochemical, fluorescence intensity, near-Km mannose 6-phosphate | purified human PMI, coupled resazurin fluorescence, 20 min; stronger effect = higher value; 1 = vehicle control, 0 substrate-free wells | 0.005% of 190,000 active | activation factor at 20 µM | Mannose-6-phosphate isomerase (Homo sapiens), P34949;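 active = activation factor of 2 or more at 20 µM, relative to plate controls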
The depositor's hits bear a star; x = no result shown. An excerpt weighted towards active compounds, which were near 10% of everything screened.

SMILES | L major viab | WT yeast gro inh | PMI act satM6P | Diaph act CS | PMI activator
CCOC(=O)c1cnc2ccc(C(=O)OC)cc2c1Nc1ccc2c(c1)OCCO2 | -0.4 | 32.4 | 1 | 0.9 | 1
CCNC(=S)NNC(=O)c1cc(-c2cccc(OC)c2)nc2ccccc12 | 11.9 | 8.7 | 1.2 | 1 | 1.1
COc1cc(CNCc2cccs2)ccc1OCC(N)=O | -2.9 | -1.5 | 0.9 | 0.9 | 0.9
CN(CCOC(=O)c1cccc(Br)c1)C(C)(C)C | -2.2 | -4.2 | 1.1 | 1 | 1.1
N#Cc1c(N2CCN(C(=O)c3ccccc3)CC2)nc(-c2ccccc2)c2c1CCCC2 | 75.1* | 44.5 | 0.9 | 0.8 | 0.9
COc1cccc(NC(=O)Nc2ccc3nsnc3c2)c1 | 98.5* | 16.1 | 1 | 1 | 1
Oc1ccc(Cl)cc1-c1cc(-c2ccccc2Cl)[nH]n1 | 13.7 | 36.5 | 1 | 0.8 | 0.9
O=C(O)CCCC(=O)N1CCN(c2nc(-c3ccccc3)c3ccccc3n2)CC1 | 4.4 | 7.4 | 0.9 | 0.8 | 0.9
COc1ccc(N2CCN(c3ccc(Cl)nn3)CC2)cc1 | 1.8 | -5.9 | 1 | 1 | 1
COc1ccc(-c2nc(=S)c3ccc4ccccc4c3[nH]2)cc1 | -10.1 | 10.5 | 2.3* | 0.9 | 1.7
COc1cccc(CN2CCN(C3CSCCSC3)CC2CCO)c1 (centres undefined) | -3.7 | -13.0 | 1.1 | 1.2 | 1.1
O=C(Nc1nc(-c2cccc3ccccc23)cs1)c1cnccn1 | 29.8 | -20.4 | 0.9 | 0.9 | 0.9
COc1ccc(/C=C2\CCc3ccccc3C2=O)cc1OC | 51.4* | 0.4 | 0.7 | 0.8 | 0.8
Cc1ccc(NC(=O)CN(C)CC(=O)Nc2ccccc2-c2ccccc2)cc1 | 27.0 | 6.7 | 1.1 | 1.1 | 1
CC(C)Cn1c(=O)c2ccccc2n2c(SCC(=O)N3c4ccccc4CC3C)nnc12 (centres undefined) | 71.8* | -20.0 | 1 | 1 | 0.8
CCN(CC)S(=O)(=O)c1ccc(N2CCOCC2)c(NC(=O)Cc2ccccc2F)c1 | 71.2* | -5.7 | 1 | 0.8 | 0.9
Cc1ccc(C(=O)/C=C/C(=O)c2ccc(C)cc2)cc1 | 100.6* | 61.5 | 1 | 1 | 1
COc1cc(OC)c(NS(=O)(=O)c2coc(C(N)=O)c2)cc1Cl | 1.6 | 3.5 | 0.9 | 0.8 | 1
CCSc1nnc(-c2ccccc2N=Cc2c(C)[nH]n(-c3ccccc3)c2=O)c(=O)[nH]1 | -8.6 | -12.9 | 0.5 | 0.8 | 0.9
Cn1c(=O)n(C)c2cc(S(=O)(=O)NCc3ccccc3)ccc21 | 98.9* | -4.2 | 1 | 0.8 | 0.9
Cc1ccccc1CNC1CCCCC1 | -8.3 | -2.5 | 1 | 1 | 1
O=C(COc1ccccc1)NC1CCCc2ccccc21 (centres undefined) | 51.3* | -10.2 | 1 | 0.9 | 1
CCC(C)(C(=O)NC1CCCCC1)N(C(=O)Cc1cccs1)c1ccccc1 (centres undefined) | 17.8 | 2.9 | 1.1 | 0.9 | 1
Cn1cc(CN2CCN(c3cnccn3)CC2)c(-c2cccc(Cl)c2)n1 | 27.2 | -11.8 | 1 | 0.8 | 0.9
O=C(/C=C/c1ccccc1)N1CCC(N2CCC(C(=O)N3CCOCC3)CC2)CC1 | 50.8* | 5.8 | 1 | 0.9 | 0.9
SMILES | L major viab | WT yeast gro inh | PMI act satM6P | Diaph act CS | PMI activator
CC(=O)Nc1ccc(-c2csc(NC(=O)CCCc3cccs3)n2)cc1 | 75.4* | -11.8 | 0.9 | 0.8 | 1
COc1cccc(N2CCN(c3c(C#N)c(C(F)(F)F)nn3C)CC2)c1 | 80.4* | 32.3 | 0.9 | 0.9 | 0.8
CCC(C)(C)NC(=O)C(c1ccc(OC)cc1)N(CC1CCCO1)C(=O)CCC(=O)Nc1cc(C)on1 (centres undefined) | -3.3 | -17.3 | 1.1 | 1 | 1.1
COc1ccc(/C=C/C(=O)c2ccc(O)cc2)cc1CN1CCOCC1 | 97.7* | -12.1 | 1 | 0.9 | 0.9
O=C(O)/C=C/c1cnc2ccccc2n1 | -0.1 | -13.4 | 0.9 | 0.9 | 1
COc1cc(/C=N/NC(=O)c2ccc(COc3cc(C)ccc3C(C)C)cc2)cc(OC)c1O | 37.0 | 23.4 | 0.6 | 0.8 | 0.8
CCOc1ccc(-c2nnc(-c3ccncc3)o2)cc1OCC | 77.8* | 2.2 | 1 | 1.1 | 1
C/C(=N\N(Cc1ccccc1)c1ccccc1)c1cccnc1 | 16.8 | 38.7 | 0.9 | 0.9 | 0.9

High-throughput results as filed in PubChem.
